Published values collected from several papers.
Lines come from different studies, so protocols differ.
Target: Calcium/calmodulin-dependent protein kinase type 1 (CAMK1, Homo sapiens, UniProt Q14012)

| SMILES | read-out | mode | technique | concentration | endpoint | value |
| --- | --- | --- | --- | --- | --- | --- |
| FC(F)c1nc2ccccc2n1-c1nc(N2CCOCC2)nc(N2CCOCC2)n1 | enzyme activity | inhibitor | – | 10 µM | remaining activity | 114% |
| CCCOc1ccc([C@@H]2[C@@H](C(=O)O)[C@H](c3ccc4c(c3)OCO4)CN2CC(=O)Nc2c(CC)cccc2CC)cc1 | cell-free assay | – | competition with immobilised ligand | 1 µM | remaining binding | 100% |
| C=CC(=O)Nc1cc(Nc2nccc(Nc3cc(Cl)c(F)cc3C(C)(C)O)n2)c(OC)cc1N1CC[C@@H](N(C)C)C1 | enzyme activity | inhibitor | – | 1 µM | inhibition | 2% |
| CCN(CC)c1ccc(C2=NNC(=O)CC2C)cc1[N+](=O)[O-] (stereo not drawn) | enzyme activity | inhibitor | – | 10 µM | remaining activity | 89% |
| O=C(Nc1cnc(Oc2ccc(F)cc2)nc1)N1CCc2ncccc2[C@@H]1c1ccc(F)cc1 | cell-free assay | – | competition with immobilised ligand | 1 µM | remaining binding | 73% |
| Cc1ccc(NC(=O)c2ccc(C)c(C(F)(F)F)c2)cc1C#Cc1nn(C2CCC(O)CC2)c2ncnc(N)c12 (stereo not drawn) | cell-free assay | – | – | 10 µM | remaining signal | 62% |
| Cc1ccc(C(=O)Nc2ccc(CN3CCN(C)CC3)c(C(F)(F)F)c2)cc1C#Cc1cnc2cccnn12 | enzyme activity | – | – | 23.5 nM | remaining activity | 74% |
| COc1cc(Cl)c(C(=O)N[C@@H](CN[C@H]2CC[C@@H](N)CC2)Cc2ccc(C#N)cc2)cc1-c1ccc(CN[C@H](C)c2ccc(C)cc2)o1 | enzyme activity | inhibitor | – | 1 µM | remaining activity | 108% |
| Nc1ncnc2occ(-c3ccc(NC(=O)Nc4cc(C(F)(F)F)ccc4F)cc3)c12 | cell-free assay | – | – | 20 µM | remaining signal | 5.5% |
| Cc1ccc(Nc2nccc(N(C)c3ccc4c(C)n(C)nc4c3)n2)cc1S(N)(=O)=O | enzyme activity | inhibitor | – | 0.3 µM | inhibition | 13% |
| Cc1sc(C(=O)NC2COC2)cc1-n1cc(NC(=O)Nc2c(F)cccc2Cl)cn1 | enzyme activity | inhibitor | – | 10 µM | remaining activity | 115% |
| COc1cc(-c2cn(C3CCc4c(F)cccc4N(CC(F)(F)F)C3=O)nn2)ccc1-n1cnc(C)c1 (stereo not drawn) | cell-free assay | – | competition with immobilised ligand | 1 µM | remaining binding | 100% |
| O=C1Nc2ccc(Cl)cc2C1=Cc1cc(Cl)c(O)c(Cl)c1 | cell-free assay | – | – | 0.5 µM | remaining signal | 94.9% |
| CC(=O)N1CCC(c2ccc(C(=O)NC3=NCCN3)cc2C(F)(F)F)CC1 | cell-free assay | – | competition with immobilised ligand | 1 µM | remaining binding | 100% |
| COc1cccc2c(NCc3ccccc3)nc(-n3c(N)nc4ccccc43)nc12 | target engagement in cells | inhibitor | chemoproteomics | 20 mM | inhibition | -2.1% |
| N#CCCc1ccc2c(c1)-c1[nH]c3ccc([N+](=O)[O-])cc3c1CC(=O)N2 | cell-free assay | – | – | 0.5 µM | remaining signal | 96% |
| COc1cc(Nc2cnc(C#N)c(O[C@H](C)CN(C)C)n2)ncc1-c1cnn(C)c1 | enzyme activity | inhibitor | radiometric | 1 µM | remaining activity | 92% |
| CNC(=O)c1cc(Oc2ccc(NC(=O)Nc3ccc(Cl)c(C(F)(F)F)c3)cc2)ccn1 | enzyme activity | inhibitor | – | 0.3 µM | inhibition | -6% |
| COc1cc(/C=C/C(=O)CC(=O)/C=C/c2ccc(O)c(OC)c2)ccc1O | enzyme activity | inhibitor | – | 1 µM | activity vs control | 86% |
| CC/C(=N\NC(=O)NCc1cccc(O)c1)c1ccc(O)c(C)c1O | enzyme activity | inhibitor | – | 0.1 µM | inhibition | -2.3% |
| Cc1noc([C@H]2C[C@@H](c3ccc(C(F)(F)F)cc3)CN(C(=O)N3CCS(=O)(=O)C3)C2)n1 | cell-free assay | – | competition with immobilised ligand | 1 µM | remaining binding | 100% |
| COc1cc(-c2cc(-c3ccc(N4CCNCC4)cc3)cnc2C)cc(OC)c1OC | enzyme activity | inhibitor | – | 0.1 µM | inhibition | 1% |
| COc1cc2ncnc(Nc3ccc(F)c(Cl)c3)c2cc1OCCCN1CCOCC1 | cell-free assay | – | – | 0.5 µM | remaining signal | 102% |
| Nc1nc(Nc2ccccc2)sc1C(=O)c1c(F)cccc1F | enzyme activity | inhibitor | – | 10 µM | remaining activity | 55% |
| CCc1ccccc1C(=O)Nc1n[nH]c2c(C)c(F)c(C3C(C#N)=C(C)N(C)C(C)=C3C#N)cc12 | cell-free assay | – | competition with immobilised ligand | 1 µM | remaining binding | 76% |
| O=C(Nc1cnn(-c2csc(C(=O)NC3COC3)c2)c1)Nc1ccccc1Cl | enzyme activity | inhibitor | – | 5 µM | remaining activity | 87.1% |
| O=C(NS(=O)(=O)c1ccc(NCC2CCOCC2)c([N+](=O)[O-])c1)c1ccc(N2CCN(Cc3ccc(C(F)(F)F)cc3-c3ccc(Cl)cc3)CC2)cc1Oc1cnc2[nH]ccc2c1 | cell-free assay | – | competition with immobilised ligand | 1 µM | remaining binding | 100% |
| CCCCNc1ncc2c(-c3ccc(F)cc3)nn(C[C@H]3CC[C@H](N)CC3)c2n1 | target engagement in cells | inhibitor | chemoproteomics | 20 mM | inhibition | 2.2% |
| Nc1c(C(=O)NCc2ccc(C(=O)NCCCC3CCCCC3)cc2)cnn1-c1ccccc1 | cell-free assay | – | competition with immobilised ligand | 0.1 µM | remaining binding | 100% |
| CCN(CC)CCNC(=O)c1c(C)[nH]c(/C=C2\C(=O)Nc3ccc(F)cc32)c1C | enzyme activity | inhibitor | – | 10 µM | inhibition | 87% |
